Source: ChEMBL document CHEMBL1157558, “Design, asymmetric synthesis, and evaluation of pseudosymmetric sulfoximine inhibitors against HIV-1 protease” (Bioorg Med Chem, 2010)

How the values were obtained:
[1] = molecular target: Protease (Human immunodeficiency virus 1) (UniProt Q9YQ12); assay: Inhibition of recombinant HIV1 protease at 10 uM by HPLC method
Procedure, shortened: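 Recombinant HIV-1 protease with HIV-1 Protease Substrate III in 50 mM sodium acetate pH 4.9, 200 mM NaCl, 5 mM DTT, 10% glycerol; inhibitors added from DMSO (5% v/v final). Enzyme addition starts the reaction, run 3.5 min at 37 °C, then quenched with 10% TFA. Substrate conversion is read by reverse-phase C18 HPLC (5–50% acetonitrile, 0.1% TFA), against inhibitor-free 5% DMSO baseline.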

[2] = tested on: Human immunodeficiency virus 1; assay: Antiviral activity against HIV1 assessed as inhibition of viral infection at 10 uM by cell-based assay; type: functional
[3] = tested on: Human immunodeficiency virus 1; assay: Antiviral activity against HIV1 assessed as inhibition of viral infection by cell-based assay; type: functional, organism-based

Sequence of Protease (Human immunodeficiency virus 1) (Q9YQ12 as listed by the source): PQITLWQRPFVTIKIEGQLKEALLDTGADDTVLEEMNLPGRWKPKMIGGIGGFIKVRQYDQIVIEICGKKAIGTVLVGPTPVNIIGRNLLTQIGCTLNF

Row | Structure (SMILES) | inhibition [1] [%] | inhibition at 10 µM [2] [%] | IC50 [3] [µM]
1 | N=[S+]([O-])(C[C@H](Cc1ccccc1)C(=O)N[C@@H](CO)c1ccccc1)C[C@H](Cc1ccccc1)C(=O)N[C@@H](CO)c1ccccc1 | 87 | 0 | –
2 | CNC(=O)[C@H](NC(=O)[C@@H](Cc1ccccc1)C[S+]([O-])C[C@H](Cc1ccccc1)C(=O)N[C@@H](C(=O)NC)C(C)C)C(C)C | 90 | 2.1 | –
3 | CN=[S+]([O-])(C[C@H](Cc1ccccc1)C(=O)N[C@@H]1c2ccccc2C[C@@H]1O)C[C@H](Cc1ccccc1)C(=O)N[C@@H]1c2ccccc2C[C@@H]1O | – | – | > 10
4 | O=C(N[C@@H](CO)c1ccccc1)[C@@H](CSC[C@@H](Cc1ccccc1)C(=O)N[C@@H](CO)c1ccccc1)Cc1ccccc1 | 51 | 15.4 | –
5 | O=C(N[C@@H](CO)c1ccccc1)[C@@H](Cc1ccccc1)C[S+]([O-])C[C@H](Cc1ccccc1)C(=O)N[C@@H](CO)c1ccccc1 | 47 | 0 | –
6 | CNC(=O)[C@@H](NC(=O)[C@@H](CSC[C@@H](Cc1ccccc1)C(=O)N[C@H](C(=O)NC)C(C)C)Cc1ccccc1)C(C)C | 87 | 12.6 | –
7 | O=C(N[C@H](CO)c1ccccc1)[C@@H](Cc1ccccc1)C[S+]([O-])C[C@H](Cc1ccccc1)C(=O)N[C@H](CO)c1ccccc1 | 50 | 2.5 | –
8 | CNC(=O)[C@H](NC(=O)[C@@H](Cc1ccccc1)C[S+](=N)([O-])C[C@H](Cc1ccccc1)C(=O)N[C@@H](C(=O)NC)C(C)C)C(C)C | 99 | 5.5 | –
9 | N=[S+]([O-])(C[C@H](Cc1ccccc1)C(=O)N[C@H](CO)c1ccccc1)C[C@H](Cc1ccccc1)C(=O)N[C@H](CO)c1ccccc1 | 54 | 0 | –
10 | O=C(N[C@H](CO)c1ccccc1)[C@@H](CSC[C@@H](Cc1ccccc1)C(=O)N[C@H](CO)c1ccccc1)Cc1ccccc1 | 41 | 1.4 | –
